# In ChEMBL document CHEMBL4257543, “Structural optimization and antibacterial evaluation of rhodomyrtosone B analogues against MRSA strains” (Medchemcomm, 2018):
# Activity calls are given as the source filed them.
# How the values were obtained:
# [1] = system: Staphylococcus aureus; test: Antibacterial activity against methicillin-resistant Staphylococcus aureus JCSC 4788 at sub-MIC re-passaged at 24 hrs intervals for 5 times by micro dilution susceptibility test; assay type: functional, organism-based
# How it was run: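 Exponential-phase MRSA JCSC 4788 at 37 °C passaged into fresh MHB containing compound at a sub-inhibitory concentration and re-passaged at 24 h intervals up to at least 20 passages; MIC then redetermined by CLSI microbroth dilution in MHB. Resistance defined as a more than 4-fold increase over the initial MIC.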
# [2] = system: Staphylococcus aureus; test: Ratio of MIC for methicillin-resistant Staphylococcus aureus JCSC 4788 re-passaged at 24 hrs intervals for 20 times to MIC for methicillin-resistant Staphylococcus aureus JCSC 4788; assay type: functional
# How it was run: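 Sequential passaging of MRSA JCSC 4788 in MHB with sub-inhibitory compound at 24 h intervals for at least 20 passages at 37 °C. MIC after passaging, by CLSI microbroth dilution, is divided by the initial MIC. Resistance is defined as a rise of more than 4-fold.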
# [3] = system: Staphylococcus aureus; test: Antibacterial activity against Staphylococcus aureus ATCC 6538 by micro dilution susceptibility test; assay type: functional
# How it was run: (§1)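 Microbroth dilution MIC in Mueller–Hinton broth following CLSI guidelines, vancomycin as positive control; resazurin added as visible growth indicator. Assays run at least in triplicate.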
# [4] = system: Staphylococcus aureus; test: Antibacterial activity against methicillin-resistant Staphylococcus aureus JCSC 4788 by micro dilution susceptibility test; assay type: functional; how it was run: as §1
SMILES,Activity [1],Ratio [2],MIC [3] [µg/mL],MIC [4] [µg/mL]
CC1COc2c(N3CCN(C)CC3)c(F)cc3c(=O)c(C(=O)O)cn1c23 (stereo unspecified) [OFLOXACIN],inactive,16,–,–
CCCCCCC(=O)c1c(O)cc(O)c2c1OC1=C(C(=O)C(C)(C)C(=O)C1(C)C)C2CC(C)C (stereo unspecified),–,–,0.25,0.5
CCCCC(=O)c1c(O)cc(O)c2c1OC1=C(C(=O)C(C)(C)C(=O)C1(C)C)C2CC(C)C (stereo unspecified),–,–,0.5,1
CCCCCCCCCCCCCC(=O)c1c(O)cc(O)c2c1OC1=C(C(=O)C(C)(C)C(=O)C1(C)C)C2CC(C)C (stereo unspecified),–,–,128,256
CC(C)CC1C2=C(Oc3cc(O)cc(O)c31)C(C)(C)C(=O)C(C)(C)C2=O (stereo unspecified),–,–,> 256,256
CCCCCCCCC(=O)c1c(O)cc(O)c2c1OC1=C(C(=O)C(C)(C)C(=O)C1(C)C)C2CC(C)C (stereo unspecified),–,–,0.25,0.5
CCC(=O)c1c(O)cc(O)c2c1OC1=C(C(=O)C(C)(C)C(=O)C1(C)C)C2CC(C)C (stereo unspecified),–,–,2,2
CC(=O)c1c(O)cc(O)c2c1OC1=C(C(=O)C(C)(C)C(=O)C1(C)C)C2CC(C)C (stereo unspecified),–,–,4,4
CCCCCCCCCCC(=O)c1c(O)cc(O)c2c1OC1=C(C(=O)C(C)(C)C(=O)C1(C)C)C2CC(C)C (stereo unspecified),–,–,1,1
CC(C)CC1C2=C(Oc3c(C(=O)C4CCCCC4)c(O)cc(O)c31)C(C)(C)C(=O)C(C)(C)C2=O (stereo unspecified),–,–,2,4
CCCCCC(=O)c1c(O)cc(O)c2c1OC1=C(C(=O)C(C)(C)C(=O)C1(C)C)C2CC(C)C (stereo unspecified),–,–,0.5,0.5
CCCC(=O)c1c(O)cc(O)c2c1OC1=C(C(=O)C(C)(C)C(=O)C1(C)C)C2CC(C)C (stereo unspecified),–,–,2,2
CC(C)CC(=O)c1c(O)cc2c(c1O)C(CC(C)C)C1=C(O2)C(C)(C)C(=O)C(C)(C)C1=O (stereo unspecified),–,–,1,1
